# Data published in ChEMBL document CHEMBL1144051, “Structural considerations of NK109, an antitumor benzo[c]phenanthridine alkaloid” (J Nat Prod, 1999).
# Key:
# [1] = test system: HeLa; assay: Growth inhibition of human HeLa S3 cells after 72 hrs; format: functional, cell-based
# Procedure, shortened: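 HeLa S3 in Eagle's MEM with 10% calf serum and 60 µg/mL kanamycin, 37 °C, 5% CO2; seeded, grown 24 h, then exposed 72 h to compound diluted in 5% glucose at 0.01–10 µg/mL. Nuclei stained with methylene blue, cell number read at 660 nm; IC50 from growth rate relative to control.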
# [2] = test system: Mus musculus; assay: Toxicity against mouse P388 cells xenografted CDF1 mouse assessed as survival time at 50 mg/kg, iv; format: organism-based; design: dose 50 mg/kg, route intravenous; settings: in vivo
# Procedure, shortened: (§1)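 Female CDF1 mice, 6 weeks old, five per group, inoculated iv with P-388 leukemia cells (1 × 10^5 cells/body) on day 0; cells maintained by ip passage in DBA/2 mice. Single tail-vein injection on day 1 (0.1 mL per 10 g), vehicle 5% glucose or EtOH–Cremophore (1:1) diluted in 5% glucose. Followed 30 days; T/C (%) from median survival time, treated versus control.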
# [3] = test system: P388; assay: Antitumor activity against mouse P388 cells xenografted CDF1 mouse at 75 mg/kg, iv administered on day 1 after 30 days relative to control; format: functional; procedure, shortened: as §1
# [4] = test system: Mus musculus; assay: Toxicity in mouse P388 cells xenografted CDF1 mouse assessed as decrease in body weight at 150 mg/kg, iv administered on day 1 after 30 days; format: organism-based; design: dose 150 mg/kg, route intravenous; settings: in vivo, 720 h
# Procedure, shortened: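 Female CDF1 mice, 6 weeks old, five per group, given P-388 cells iv (1 × 10^5 cells/body) on day 0, then a single tail-vein dose on day 1 in 5% glucose or EtOH–Cremophore (1:1) diluted in 5% glucose. Body weight tracked against untreated controls, reported as mean with s.e.mean.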
# [5] = Dissociation constant, pKa of the compound; format: physicochemical
# [6] = test system: P388; assay: Antitumor activity against mouse P388 cells xenografted CDF1 mouse at 150 mg/kg, iv administered on day 1 after 30 days relative to control; format: functional; procedure, shortened: as §1
# [7] = test system: P388; assay: Antitumor activity against mouse P388 cells xenografted CDF1 mouse at 50 mg/kg, iv administered on day 1 after 30 days relative to control; format: functional; procedure, shortened: as §1
# [8] = test system: Mus musculus; assay: Toxicity against mouse P388 cells xenografted CDF1 mouse assessed as survival time at 150 mg/kg, iv; format: organism-based; design: dose 150 mg/kg, route intravenous; settings: in vivo; procedure, shortened: as §1
# [9] = test system: Mus musculus; assay: Toxicity against mouse P388 cells xenografted CDF1 mouse assessed as survival time at 75 mg/kg, iv; format: organism-based; design: dose 75 mg/kg, route intravenous; settings: in vivo; procedure, shortened: as §1
# [10] = test system: Mus musculus; assay: Toxicity against mouse P388 cells xenografted CDF1 mouse assessed as survival time at 6.25 mg/kg, iv; format: organism-based; design: dose 6.25 mg/kg, route intravenous; settings: in vivo; procedure, shortened: as §1
# [11] = test system: P388; assay: Antitumor activity against mouse P388 cells xenografted CDF1 mouse at 6.25 mg/kg, iv administered on day 1 after 30 days relative to control; format: functional; procedure, shortened: as §1
# [12] = test system: P388; assay: Antitumor activity against mouse P388 cells xenografted CDF1 mouse at 25 mg/kg, iv administered on day 1 after 30 days relative to control; format: functional; procedure, shortened: as §1
# [13] = test system: Mus musculus; assay: Toxicity against mouse P388 cells xenografted CDF1 mouse assessed as survival time at 25 mg/kg, iv; format: organism-based; design: dose 25 mg/kg, route intravenous; settings: in vivo; procedure, shortened: as §1
# [14] = test system: P388; assay: Antitumor activity against mouse P388 cells xenografted CDF1 mouse at 12.5 mg/kg, iv administered on day 1 after 30 days relative to control; format: functional; procedure, shortened: as §1
# [15] = test system: Mus musculus; assay: Toxicity against mouse P388 cells xenografted CDF1 mouse assessed as survival time at 12.5 mg/kg, iv; format: organism-based; design: dose 12.5 mg/kg, route intravenous; settings: in vivo; procedure, shortened: as §1
SMILES,IC50 [1],MSD [2],T/C [3],Activity [4],pKa [5],T/C [6],T/C [7],MSD [8],MSD [9],MSD [10],T/C [11],T/C [12],MSD [13],T/C [14],MSD [15]
COc1ccc2c(c1O)CN(C)c1c-2ccc2cc3c(cc12)OCO3,16.2 µg/mL,–,–,–,–,–,–,–,–,–,–,–,–,–,–
COc1ccc2c(c[n+](C)c3c4cc5c(cc4ccc23)OCO5)c1O.O.O.O=S(=O)([O-])O,0.08 µg/mL,13.2 days,159%,Toxic,5.3,261%,147%,23.5 days,14.3 days,–,–,–,–,–,–
COc1ccc2c(c[n+](C)c3c4cc5c(cc4ccc23)OCO5)c1OC.[Cl-] [CHELERYTHRINE CHLORIDE],1.24 µg/mL,–,–,–,–,–,–,–,–,10 days,111%,12%,1.1 days,111%,10 days
COc1c(O)ccc2c1c[n+](C)c1c3cc4c(cc3ccc21)OCO4.[Cl-] [FAGARIDINE HYDROCHLORIDE],3.99 µg/mL,–,–,–,–,–,–,–,–,–,–,–,–,–,–
COc1cc2c(ccc3c4cc(OC)c(OC)cc4c[n+](C)c23)cc1O.[Cl-] [FAGARONINE],0.39 µg/mL,9.5 days,14%,–,–,–,102%,–,1.3 days,–,–,102%,9.5 days,–,–
COc1cc2c[n+](C)c3c4cc5c(cc4ccc3c2cc1OC)OCO5.[Cl-] [NITIDINE CHLORIDE],0.05 µg/mL,9.5 days,46%,–,–,–,102%,–,4.3 days,–,–,108%,10 days,–,–
C[n+]1cc2c3c(ccc2c2ccc4cc5c(cc4c21)OCO5)OCO3.[Cl-] [SANGUINARIUM CHLORIDE],0.16 µg/mL,1.1 days,–,–,–,–,12%,–,–,–,–,25%,2.3 days,102%,9.5 days
